The values that follow come from publication PMC4455945 (Journal of the American Chemical Society, 2015).

Peptide text beside a SMILES is read from it. * marks the point of attachment. Cbz = O=C(OCc1ccccc1)*

The target of data set [1] is Purified 26S proteasome (Homo sapiens, UniProt P20618+P28074). In words: Cleavage of Suc-LLVY-AMC by purified 26S proteasome. The data set is classed as biochemical.
The subject of data set [2] is HEK-293T cells. Put plainly: Cell viability of HEK-293T cells. The data set is classed as cell-based. The note with it: concentration of 100 μM. In a few lines:
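HEK-293T cells were tested alongside multiple myeloma lines after exposure to test peptoids. Viability was read as fluorescence (RFU).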

Data set [3] concerns HEK293-T cells. Put plainly: Anti-Ub Western blot of poly-ubiquitin conjugates in HEK293-T cells. The data set is classed as cell-based. As to conditions: relative to vehicle-treated cells. (In western blotting, separated proteins are transferred to a membrane and probed.)
The target in data set [4] is T1, Rpn13 (Homo sapiens, UniProt Q16186). The note with it: assay not described; cited from earlier work.
Data set [5] deals with T1, Rpn13. Put plainly: FP competition against fluorescently labeled 11 bound to Rpn13. The data set is classed as binding. As to conditions: increasing amounts of competitor. In a few lines:
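Rpn13 pre-incubated with fluorescein-labelled test peptoid to form the complex, then challenged with increasing amounts of unlabelled competitor: either a covalent Rpn13 inhibitor reported to react at Cys88, or the unlabelled form of the same peptoid. Read-out is the change in fluorescence polarization.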

T1 sequence (Q16186 whole entry): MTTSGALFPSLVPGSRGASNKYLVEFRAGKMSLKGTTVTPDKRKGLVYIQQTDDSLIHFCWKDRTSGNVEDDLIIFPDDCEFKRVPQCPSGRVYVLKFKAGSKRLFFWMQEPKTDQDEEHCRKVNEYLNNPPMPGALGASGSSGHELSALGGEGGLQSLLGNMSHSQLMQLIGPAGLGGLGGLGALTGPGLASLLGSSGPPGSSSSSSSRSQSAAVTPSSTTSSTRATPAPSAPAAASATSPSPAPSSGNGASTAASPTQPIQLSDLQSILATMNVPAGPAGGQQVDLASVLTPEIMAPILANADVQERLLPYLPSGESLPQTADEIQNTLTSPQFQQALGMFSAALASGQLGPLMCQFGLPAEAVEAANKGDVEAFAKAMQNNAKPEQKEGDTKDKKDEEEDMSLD

Regarding `CC(C)C[C@H](NC(=O)[C@H](Cc1ccccc1)NC(=O)c1cnccn1)B(O)O` [Bortezomib], in data set [1], the “effect on hydrolysis of the fluorogenic peptide (fluorescence)” value is “dose-sensitive decrease of fluorescence”.
`CC(C)C[C@@H](C=O)NC(=O)[C@H](CC(C)C)NC(=O)[C@H](CC(C)C)NC(=O)OCc1ccccc1` [MG-132] (Cbz-Leu-Leu-Leu-aldehyde): the “cell death of HEK-293T cells at 100 μM” value in data set [2] was “no significant cell death”. For the same compound, the “accumulation of ubiquitylated proteins” value in data set [3] is “accumulation of ubiquitylated proteins does occur”.
In general, IC50 refers to the point on the concentration scale where inhibition reaches its midpoint. Take `Cl.N[C@@H](Cc1ccccc1)C(=O)N1C/C(=C/c2ccc(Cl)c(Cl)c2)C(=O)/C(=C\c2ccc(Cl)c(Cl)c2)C1` [RA-190]: the IC50 in data set [4] is 0.1 µM. Moreover, in data set [5], the “competition of the fluorescently labeled 11-Rpn13 complex (FP signal)” value is reported as “insensitive”.
